For experiment [1], the target named is T1, rat recombinant κ-opioid receptor (Rattus norvegicus, UniProt P34975). The experiment is described as follows: […]-GTPγS binding functional assay. Type of experiment: biochemical. On the technique in general: GTPγS is a poorly hydrolysed GTP analogue; its binding reports G protein activation.
Experiment [2] deals with T1, rat recombinant κ-opioid receptor. The experiment is described as follows: […]-GTPγS binding functional assay. It is filed as biochemical. This is another data set of the same source.
Experiment [3] has the same target. The experiment is described as follows: […]-GTPγS binding functional assay. It is filed as biochemical. The note with it: antagonist mode, against agonist.
Experiment [4] concerns the target T2, rat recombinant δ-opioid receptor (Rattus norvegicus, UniProt P33533). The experiment can be described thus: […]-GTPγS binding functional assay. Type of experiment: biochemical. As to conditions: antagonist mode, against agonist.
Experiment [5] deals with T3, recombinant human κ-opioid receptor (Homo sapiens, UniProt P41145). The experiment is described as follows: […]-GTPγS binding functional assay. Type of experiment: biochemical.
In experiment [6] the target is T3, recombinant human κ-opioid receptor. The experiment can be described thus: […]-GTPγS binding functional assay. It is filed as biochemical. The note with it: antagonist mode, against agonist.
Experiment [7] concerns the target T4, rat recombinant μ-opioid receptor (Rattus norvegicus, UniProt P33535). The experiment is described as follows: […]-GTPγS binding functional assay. Type of experiment: biochemical.
The target in experiment [8] is T5, recombinant human μ-opioid receptor (Homo sapiens, UniProt P35372). The experiment is described as follows: […]-GTPγS binding functional assay. It is filed as biochemical. The note with it: antagonist mode, against agonist.
Experiment [9] addresses T2, rat recombinant δ-opioid receptor. The experiment is described as follows: […]-GTPγS binding functional assay. Type of experiment: biochemical.
In experiment [10] the target is T5, recombinant human μ-opioid receptor. The experiment can be described thus: radioligand displacement, [3H]-DAMGO. It is filed as binding. In general terms: In a radioligand displacement assay an active substance lowers the binding of a labelled ligand.
Experiment [11] deals with T6, recombinant human δ-opioid receptor (Homo sapiens, UniProt P41143). The experiment can be described thus: […]-GTPγS binding functional assay. It is filed as biochemical. The note with it: antagonist mode, against agonist.
Experiment [12] has as its target T2, rat recombinant δ-opioid receptor. The experiment can be described thus: radioligand displacement, [3H]-DADLE. It is filed as binding. In outline:
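δ-Opioid receptor sites labelled with [³H]-DADLE and displaced by test compound. The IC₅₀ is the concentration inhibiting 50% of specific binding. Ki = IC₅₀/(1 + L/Kd), where L is the radioligand concentration and the radioligand Kd comes from Scatchard plot analysis. Duplicate measurements in two or three independent experiments; data where fitting failed were excluded.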

For experiment [13], the target named is T5, recombinant human μ-opioid receptor. The experiment is described as follows: […]-GTPγS binding functional assay. Type of experiment: biochemical.
In experiment [14] the target is T4, rat recombinant μ-opioid receptor. The experiment can be described thus: […]-GTPγS binding functional assay. As to conditions: antagonist mode, against agonist. It is filed as biochemical.
The target in experiment [15] is T6, recombinant human δ-opioid receptor. The experiment is described as follows: radioligand displacement, [3H]-DADLE. Type of experiment: binding.
Experiment [16] concerns the target T4, rat recombinant μ-opioid receptor. The experiment can be described thus: radioligand displacement, [3H]-DAMGO. It is filed as binding.
Experiment [17] deals with T6, recombinant human δ-opioid receptor. The experiment can be described thus: […]-GTPγS binding functional assay. It is filed as biochemical.
For experiment [18], the target named is T3, recombinant human κ-opioid receptor. The experiment can be described thus: radioligand displacement, [3H]-U-69, […]. It is filed as binding.

T6 sequence (P41143 whole entry): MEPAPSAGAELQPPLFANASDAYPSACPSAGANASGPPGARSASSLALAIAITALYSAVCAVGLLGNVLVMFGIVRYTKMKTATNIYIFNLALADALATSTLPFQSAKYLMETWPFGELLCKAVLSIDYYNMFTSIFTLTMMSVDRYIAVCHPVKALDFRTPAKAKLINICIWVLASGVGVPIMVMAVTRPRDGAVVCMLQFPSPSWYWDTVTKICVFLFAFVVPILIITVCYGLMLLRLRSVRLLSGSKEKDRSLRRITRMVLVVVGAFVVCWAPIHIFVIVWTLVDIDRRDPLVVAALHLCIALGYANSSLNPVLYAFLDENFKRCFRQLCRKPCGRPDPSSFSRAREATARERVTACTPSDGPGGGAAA
T3 sequence (P41145 whole entry): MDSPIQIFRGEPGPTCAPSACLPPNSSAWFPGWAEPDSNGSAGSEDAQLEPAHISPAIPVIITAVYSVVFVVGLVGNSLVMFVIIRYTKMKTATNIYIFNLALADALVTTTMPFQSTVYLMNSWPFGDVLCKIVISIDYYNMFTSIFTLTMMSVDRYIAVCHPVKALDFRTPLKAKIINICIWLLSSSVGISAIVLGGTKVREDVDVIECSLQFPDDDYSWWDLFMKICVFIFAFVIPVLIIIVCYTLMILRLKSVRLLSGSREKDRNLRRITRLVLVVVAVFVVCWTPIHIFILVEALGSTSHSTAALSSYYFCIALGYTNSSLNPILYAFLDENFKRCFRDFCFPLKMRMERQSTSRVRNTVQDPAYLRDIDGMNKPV
T1 sequence (P34975 whole entry): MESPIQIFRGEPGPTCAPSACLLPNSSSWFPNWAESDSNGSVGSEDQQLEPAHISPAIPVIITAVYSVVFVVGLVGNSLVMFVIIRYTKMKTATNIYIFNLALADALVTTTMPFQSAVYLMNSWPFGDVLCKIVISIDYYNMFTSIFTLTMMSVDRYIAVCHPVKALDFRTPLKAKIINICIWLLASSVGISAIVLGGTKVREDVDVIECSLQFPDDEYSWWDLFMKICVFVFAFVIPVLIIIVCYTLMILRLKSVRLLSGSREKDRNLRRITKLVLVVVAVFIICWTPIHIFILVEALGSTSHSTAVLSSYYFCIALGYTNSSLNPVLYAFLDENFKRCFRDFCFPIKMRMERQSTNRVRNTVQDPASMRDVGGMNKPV
T4 sequence (P33535 whole entry): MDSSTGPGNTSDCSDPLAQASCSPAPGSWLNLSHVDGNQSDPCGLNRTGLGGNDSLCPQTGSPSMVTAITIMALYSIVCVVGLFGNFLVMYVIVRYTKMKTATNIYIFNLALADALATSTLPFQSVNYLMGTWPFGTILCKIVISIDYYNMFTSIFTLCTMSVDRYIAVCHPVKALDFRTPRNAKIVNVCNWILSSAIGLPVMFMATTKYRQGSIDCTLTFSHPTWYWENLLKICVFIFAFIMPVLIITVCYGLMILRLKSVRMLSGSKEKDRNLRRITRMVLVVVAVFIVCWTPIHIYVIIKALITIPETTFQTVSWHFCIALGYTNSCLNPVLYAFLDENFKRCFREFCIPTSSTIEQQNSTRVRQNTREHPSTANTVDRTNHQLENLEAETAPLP
T5 sequence (P35372 whole entry): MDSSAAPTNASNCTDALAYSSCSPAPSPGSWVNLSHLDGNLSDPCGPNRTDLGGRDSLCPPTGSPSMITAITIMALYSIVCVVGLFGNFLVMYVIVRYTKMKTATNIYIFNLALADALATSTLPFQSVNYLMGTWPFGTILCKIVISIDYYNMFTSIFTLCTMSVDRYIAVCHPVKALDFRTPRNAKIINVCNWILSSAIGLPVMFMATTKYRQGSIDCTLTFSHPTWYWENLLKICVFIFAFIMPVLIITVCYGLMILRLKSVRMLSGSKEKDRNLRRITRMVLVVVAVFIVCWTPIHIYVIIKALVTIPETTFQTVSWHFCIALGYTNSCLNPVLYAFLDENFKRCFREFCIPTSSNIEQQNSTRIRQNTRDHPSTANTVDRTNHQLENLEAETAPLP
T2 sequence (P33533 whole entry): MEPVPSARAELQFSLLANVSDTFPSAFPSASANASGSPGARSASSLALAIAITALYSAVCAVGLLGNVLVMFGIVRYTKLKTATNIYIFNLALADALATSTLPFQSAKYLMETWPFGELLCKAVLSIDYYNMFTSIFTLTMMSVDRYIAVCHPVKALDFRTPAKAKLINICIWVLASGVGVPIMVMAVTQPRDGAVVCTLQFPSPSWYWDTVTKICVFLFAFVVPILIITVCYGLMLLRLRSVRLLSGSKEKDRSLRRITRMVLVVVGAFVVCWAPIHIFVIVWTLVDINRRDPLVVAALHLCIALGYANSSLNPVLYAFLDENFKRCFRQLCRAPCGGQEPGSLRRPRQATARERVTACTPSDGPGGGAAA

On to `CC(C)(NC(=O)C1=C(O)[C@@H]2Oc3c(O)ccc4c3[C@@]23CCN(CC2CC2)[C@H](C4)[C@]3(O)C1)c1nc(-c2ccccc2)no1` [naldemedine], for which, in experiment [1], the IC50 is 12.2 ± 0.57 nM. Further, the EC50 in [2], in [5], in experiment [7], in experiment [9], in [13] and in experiment [17] was above 10000 nM each time. In addition, the figures for the “Antagonist activity (nmol L^-1) / κ” value in experiment [3] and in experiment [6] were 0.49 ± 0.02 nmol/L and 0.44 nmol/L, respectively. In addition, the “Antagonist activity (nmol L^-1) / δ” value in experiment [4] was found to be 0.22 ± 0.02 nmol/L; in [11], 0.27 ± 0.03 nmol/L. In addition, the entries for the “Antagonist activity (nmol L^-1) / μ” value in experiment [8] and in experiment [14] were 0.50 ± 0.05 nmol/L and 0.56 ± 0.02 nmol/L, respectively. In addition, the Ki in experiment [10] is 0.34 ± 0.03 nM; in experiment [12], 0.96 ± 0.06 nM; in [15], 0.43 ± 0.08 nM; in experiment [16] it was 1.4 ± 0.24 nM; in experiment [18], 0.94 nM.

As usually defined, the IC50 is the midpoint of a concentration-inhibition curve. Usually EC50 stands for the midpoint of the concentration-response curve. What is called Ki is a measure of affinity in units of concentration, obtained from inhibition or displacement.
